HSF1 inhib – HSF1 inhibition. NIH3T3-HGL HSE-luciferase, MG132-induced, luminescence 8 h; stronger effect = lower value. activity change, negative = inhibition, % at 7.5 µM (by protocol). 300,000 compounds, 0.77% hits;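 active = more than half of replicate wells show activity change below -50%, luminescence cut by over half; inconclusive = some wells, but at most half, below -50%; inactive = no replicate well below -50%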;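 note: luciferase reports HSF-1 transcriptional activity via heat shock element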
PERK inh – inhibitors of human PERK kinase | Q9NZJ5 | CHO PERK-DD fusion, SEAP luminescence translation reporter | inhibition, % at 5.6 µM | 220,000 compounds, 0.17% hits;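 active = inhibition above the mean inhibition of all tested compounds plus 3 SD, set separately per screening campaign, cut at about 2.9% in these data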;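 note: PERK kinase domain activated by AP20187 dimerizer at 100 nM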
Hsp70 act – switches on Hsp70 transcription; activation, % at 10 µM; HeLa Hsp70 promoter luciferase reporter, luminescence; scaled: vehicle 0, proteasome-inhibitor control 100%; 200,000 compounds, 0.04% hits; AID 1203;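 active = activation above the mean across all tested compounds plus 3 SD, cutoff set per campaign, cut at about 5.5% in these data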
PolyA inhibitor – blocks polyadenylation in yeast reporter cells. S. cerevisiae SKY197-pL101 polyadenylation reporter, beta-gal luminescence; efflux-impaired pdr1/pdr3 knockout yeast; score 100 = 6 SD above DMSO. activity score, % at 12 µM. 300,000 compounds, 0.02% hits;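 active = lowest replicate activity score at least 50, where 100 means six control SD above control mean; inconclusive = lowest score under 50 but half or more replicates reach 50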;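 note: yeast exposed to compound for 9 h at 30 °C; higher score means more reporter readthrough which indicates perturbed polyadenylation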
AHR act – activates the human aryl hydrocarbon receptor; AHR-responsive luciferase reporter cells, luminescence; activation, % at 5 µM; 320,000 compounds, 2.5% hits; in the data active = activation above about 47%
Target sequence (P35869 whole entry, looked up): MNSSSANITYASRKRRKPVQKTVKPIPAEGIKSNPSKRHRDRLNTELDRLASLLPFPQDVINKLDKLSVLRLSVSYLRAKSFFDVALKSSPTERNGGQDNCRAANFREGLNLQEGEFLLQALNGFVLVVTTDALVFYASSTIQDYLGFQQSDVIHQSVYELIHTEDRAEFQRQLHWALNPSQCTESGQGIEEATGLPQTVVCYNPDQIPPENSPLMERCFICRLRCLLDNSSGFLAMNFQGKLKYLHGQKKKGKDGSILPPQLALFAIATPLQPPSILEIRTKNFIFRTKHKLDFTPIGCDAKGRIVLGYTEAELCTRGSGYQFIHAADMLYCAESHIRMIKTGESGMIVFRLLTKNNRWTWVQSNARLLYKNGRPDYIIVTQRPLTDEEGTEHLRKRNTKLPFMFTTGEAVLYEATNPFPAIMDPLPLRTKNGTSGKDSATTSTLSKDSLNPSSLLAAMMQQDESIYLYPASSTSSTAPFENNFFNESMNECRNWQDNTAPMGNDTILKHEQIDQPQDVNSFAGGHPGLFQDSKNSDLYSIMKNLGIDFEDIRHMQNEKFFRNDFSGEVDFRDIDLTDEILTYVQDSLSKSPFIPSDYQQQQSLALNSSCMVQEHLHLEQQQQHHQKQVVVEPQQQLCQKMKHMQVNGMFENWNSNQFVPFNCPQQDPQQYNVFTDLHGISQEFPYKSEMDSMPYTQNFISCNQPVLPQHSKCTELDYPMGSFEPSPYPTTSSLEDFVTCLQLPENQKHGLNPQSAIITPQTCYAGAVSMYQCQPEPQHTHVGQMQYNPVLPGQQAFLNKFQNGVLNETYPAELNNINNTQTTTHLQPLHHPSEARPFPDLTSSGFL
STAT3 act-1 – activators of IL-6 induced STAT3 signaling; AID 871; U3A cells, IL-6 STAT3-luciferase reporter, luminescence; 100% = signal with IL-6 EC80 alone; 190,000 compounds, 0.91% hits; activation (% of control), % at 5.6 µM;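 active = activation above the screen-wide mean of compound activation plus 3 SD, cut at about 130% in these data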
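Material: human STAT1-deficient U3A cells with stable STAT3-luciferase reporter / Probe or stimulus: IL-6 stimulus at 33 ng/mL final / Schedule: 1 h compound pre-exposure, 6 h IL-6 stimulation, 37 °C / Technique: luminescence / Read-out basis: percent of IL-6-only median luminescence / Control set: IL-6-only high control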
STAT3 act-2 – confirmation of STAT3 signaling activators; potentiation (% of control), % at 5.7 µM; AID 1267; shares compounds with STAT3 act-1; 1,200 compounds, 64% hits; U3A STAT3-luciferase reporter, IL-6 potentiation, luminescence; U3A cells lack STAT1; 100 means same as IL-6 alone;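 active = percent activation of the STAT3 luciferase reporter above a set limit taken from the earlier primary screen, cut at about 130% in these data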
NFkB act 2 – counter-screen for STAT3 activators: NF-kappaB activation; human cells, NF-kappaB reporter activation; shares compounds with STAT3 act-1; 1,200 compounds, 11% hits; AID 1309; activation (% of control), % at 5.7 µM; in the data active = activation above about 120%;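 note: reporter induced by TNF-alpha stimulation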
STAT1 act STAT3c – counter-screen for STAT3 activators: STAT1 activation. NIH 3T3 STAT1-luciferase reporter, IFN-gamma, luminescence. 1,200 compounds, 13% hits. shares compounds with STAT3 act-1. AID 1318. activation (% of control), % at 5.7 µM;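 active = activation above the solvent-only control well mean plus 3 SD, set per screening run, cut at about 120% in these data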
Numbers stand for hits; – = inactive; ? = inconclusive; · = no result given. Most compounds without a hit are left out; they make up all but 3.6% or so of the library.

SMILES | HSF1 inhib | PERK inh | Hsp70 act | PolyA inhibitor | AHR act | STAT3 act-1 | STAT3 act-2 | NFkB act 2 | STAT1 act STAT3c
CCS(=O)(=O)Nc1ccc(C2=NN(S(C)(=O)=O)C(c3cccs3)C2)cc1 (stereo unspecified) | – | – | – | – | – | 137 | – | – | –
Cc1[nH]c2ccccc2c1CN1CCc2ccccc2C1 | – | – | – | – | – | 157.8 | – | – | –
Cc1c(CN2CCc3c([nH]c4ccccc34)C2CC(C)C)cnn1C (stereo unspecified) | – | – | – | – | – | 139 | 143 | – | –
CN(C)S(=O)(=O)c1cccc(NC(=O)COC(=O)c2cc3ccccc3oc2=O)c1 | – | – | · | – | – | · | · | · | ·
CN(Cc1ccc(C(F)(F)F)cc1)C(=O)C1CC(=O)N(Cc2ccco2)C1 (stereo unspecified) | · | · | · | · | – | · | · | · | ·
O=C(Cc1c[nH]c2ccccc12)NCc1ccc2c(c1)OCO2 | – | – | – | – | – | 138 | 137 | – | –
CCCCn1c(N)c(N(Cc2ccccc2OC)C(=O)c2cc(CC)c(C)s2)c(=O)[nH]c1=O | · | · | · | · | – | · | · | · | ·
CC(C)C1NC(=S)N(Cc2ccccc2)C1=O (stereo unspecified) | – | – | – | – | – | 142 | – | – | –
Cc1ccc(S(=O)(=O)NC(=O)CSc2nc3ccccc3s2)cc1 | – | – | – | – | – | 141.1 | – | – | –
CCOc1ccc(NC(=O)c2ccccc2NC(=O)CN(C)CC(=O)Nc2ccc(C)cc2)cc1 | – | – | – | ? | – | 149 | – | – | –
COCCCNC(=S)Nc1cc2oc3ccccc3c2cc1OC | – | · | · | – | · | · | · | · | ·
Cn1c(CNc2ccccc2O)nc2ccccc21 | – | – | – | – | 76 | 159 | 179 | – | –
CC(Oc1ccc(Br)cc1)C(=O)Nc1ccc(S(=O)(=O)N(C)C2CCN(C)CC2)cc1 (stereo unspecified) | – | · | · | – | – | · | · | · | ·
CCOC(=O)c1nc2ccccc2s1 | – | – | – | – | – | 146 | 147 | – | 134
COc1cccc(CSc2nc(N)cc(N)n2)c1 | – | · | · | – | – | · | · | · | ·
O=C(O)CSCC(=O)N1CCc2c([nH]c3ccccc23)C1C(F)(F)F (stereo unspecified) | – | · | · | – | – | · | · | · | ·
CCOC(=O)c1[nH]c2ccccc2c1NC(=O)Nc1ccc(OC)cc1 | – | – | – | – | – | 141.3 | 142.6 | – | –
COc1cc(OC)cc(-c2nnc(SCc3ccc(C(=O)O)cc3)o2)c1 | – | · | · | – | – | · | · | · | ·
O=C1C2=C(Nc3ccccc3SC2c2ccco2)c2ccccc21 (stereo unspecified) | – | – | – | – | 70 | 137 | – | – | –
COCCNC(=O)c1ccccc1NC(=O)c1ccccc1SC | – | – | – | – | – | – | · | · | ·
COc1cccc(C(=O)Nc2nnc(C3CCCO3)s2)c1 (stereo unspecified) | – | – | – | – | – | – | · | · | ·
CC(C)(C)C(=O)Nc1nc2cc3c(cc2s1)OCO3 | – | – | · | – | – | · | · | · | ·
CCOc1ccccc1NC(=O)c1ccc([N+](=O)[O-])cc1 | – | – | – | – | – | – | · | · | ·
Cc1nc([N+](=O)[O-])cn1CC(=O)Nc1ccc([N+](=O)[O-])cc1 | – | · | · | – | – | · | · | · | ·
CCn1c(/C=C/c2cc[n+](C)cc2)nc2ccccc21 | – | · | · | – | – | · | · | · | ·
SMILES | HSF1 inhib | PERK inh | Hsp70 act | PolyA inhibitor | AHR act | STAT3 act-1 | STAT3 act-2 | NFkB act 2 | STAT1 act STAT3c
O=C(CCCn1c(=O)oc2ccccc21)N1CCc2ccccc2C1 | – | – | – | – | – | 161 | 152 | – | –
COc1ccc(CC(=O)Nc2cccc(SC)c2)cc1 | – | – | – | – | – | – | · | · | ·
COCCCNC(=O)c1cc2c(-c3ccc(Cl)cc3)nn(C)c2s1 | – | – | – | – | 63.8 | 151.0 | 143.2 | – | –
S=C1CCC(c2ccc(Br)cc2)=NN1c1ccccc1 | – | – | · | – | – | · | · | · | ·
CCN(CC)S(=O)(=O)c1ccc(S(=O)(=O)N2CCCC(C(=O)NC3CC3)C2)cc1 (stereo unspecified) | – | · | · | – | – | · | · | · | ·
CCOc1ccc(NC(=S)N(CCc2c(C)[nH]c3ccc(C)cc23)Cc2cccnc2)cc1 | – | – | – | – | – | – | · | · | ·
CCc1nnc(NC(=O)CCC(=O)N2CCN(c3cccc(Cl)c3)CC2)s1 | – | · | · | – | – | · | · | · | ·
COc1ccc(C(=O)c2c3ccc([N+](=O)[O-])cc3[n+]([O-])n2CCCC(N)=O)cc1 | – | · | · | – | – | · | · | · | ·
CCOC(=O)c1[nH]c2ccccc2c1NC(=S)Nc1ccccc1C | – | – | – | – | 59.1 | 151.5 | 155.1 | – | –
CCOC(=O)c1c(C)[nH]c(C(=O)OCC(=O)Nc2cc(C)c(Cl)cc2OC)c1C | – | – | – | – | – | 142.4 | – | – | –
CC(C)CC1c2[nH]c3ccccc3c2CCN1C(=O)CCC(=O)N(C)C (stereo unspecified) | – | – | – | – | – | 144 | 150 | – | –
N#C/C(=C(/O)COC(=O)CCc1ccc(S(=O)(=O)N2CCOCC2)cc1)c1nc2ccccc2[nH]1 | – | – | – | – | – | 149 | 144 | – | –
COc1ccc(OC)c(Nc2nc3nonc3nc2N2CCCCC2)c1 | – | – | – | – | – | 163 | – | – | –
COC(=O)c1sc(S(=O)(=O)Nc2ccc3cn[nH]c3c2)c(C(=O)OC)c1C | – | – | – | – | – | 147 | 147 | – | –
CCOC(=O)N1CCC(NC(=O)c2cc3c(-c4ccc(Cl)cc4)nn(C)c3s2)CC1 | · | – | – | · | – | 151.2 | – | – | –
COc1ccc(NC(=O)NNC(=O)c2ccc3ccccc3c2)cc1OC | – | · | · | – | – | · | · | · | ·
COc1cc(/C=N/NC(=S)NC(C)C)ccc1OCC(=O)Nc1c(C)cc(C)cc1C | – | – | – | – | – | 147 | 137 | – | –
Cc1cccc(CS(=O)(=O)Cc2ccc(C(=O)NCc3ccccc3)o2)c1 | – | · | · | – | – | · | · | · | ·
Cc1cc(NC(=O)C2CC2)n(-c2nc3ccccc3s2)n1 | – | – | – | – | – | 160.1 | 153.9 | – | –
COc1ccccc1NC(=O)CN(C)S(=O)(=O)c1ccc2c(c1)CCC(=O)N2 | – | – | – | – | – | – | · | · | ·

Screens as filed in PubChem.
